Data set [1] in a line: Volume of distribution at steady state in rat at 1 mg/kg, iv. Type of data set: ADME, organism-based. Also on record: dose 1 mg/kg, route intravenous. The note with it: in vivo, read-out: Vdss. An outline of the steps:
(§1)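 Rat pharmacokinetics after a single IV dose of 1 mg/kg and an oral dose of 5 mg/kg. Reported parameters are AUC, t1/2, clearance, Vss and oral bioavailability.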

A short description of data set [2]: AUC in rat at 1 mg/kg, iv. Type of data set: ADME, organism-based. Also on record: dose 1 mg/kg, route intravenous. The note with it: plasma. An outline of the steps:
as §1

A short description of data set [3]: AUC in Sprague-Dawley rat at 10 mg/kg, po. The class given is ADME, organism-based. Also on record: dose 10 mg/kg, route oral. The note with it: plasma. The procedure, abridged:
(§2)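 Male Sprague-Dawley rats, about 11 weeks old (300−400 g), singly housed with chow and water ad libitum. […] Urine was collected overnight predose and at 0−2, 2−4 and 4−7 h postdose for Na+ and K+, normalised to creatinine. Plasma drug was measured by LC-MS.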

A short description of data set [4]: Half life in rat at 1 mg/kg, iv. Also on record: dose 1 mg/kg, route intravenous. The class given is ADME, organism-based. The note with it: in vivo. The procedure, abridged: as §1
The nature of data set [5]: AUC in Sprague-Dawley rat at 30 mg/kg, po. Type of data set: ADME, organism-based. Also on record: dose 30 mg/kg, route oral. The following applies: plasma. The procedure, abridged: as §2
Data set [6] is described as follows: Clearance in rat at 1 mg/kg, iv. The class given is ADME, organism-based. Further details: dose 1 mg/kg, route intravenous. The following applies: in vivo. An outline of the steps:
as §1

Data set [7] in a line: Intrinsic clearance in human liver microsomes. Type of data set: ADME. The note with it: read-out: CLH. In general terms: Liver microsomes are vesicles of endoplasmic reticulum, rich in cytochrome P450 enzymes.
Data set [8] in a line: AUC in rat at 5 mg/kg, po. The note with it: plasma. Further details: dose 5 mg/kg, route oral. Type of data set: ADME, organism-based. The procedure, abridged:
as §1

The nature of data set [9]: Oral bioavailability in rat at 5 mg/kg. Type of data set: ADME, organism-based. The following applies: in vivo. An outline of the steps:
as §1

Data set [10] can be described thus: Lipophilicity, log D of the compound by octanol/buffer shake flask method. Type of data set: physicochemical.
Data set [11] can be described thus: AUC in Sprague-Dawley rat at 3 mg/kg, po. The class given is ADME, organism-based. Also on record: dose 3 mg/kg, route oral. The note with it: plasma. An outline of the steps: as §2

These results are taken from ChEMBL document CHEMBL3259597 (J Med Chem, 2014).

The structures appear in SMILES notation.

As usually defined, the AUC is concentration integrated over time. A word on the half-life: it is how long it takes for the measured level to halve. As usually defined, the clearance is the volume of plasma or blood freed of the substance per unit of time. One may read the bioavailability as the share of a dose that reaches the circulation, judged against a reference dose that is usually intravenous. Read a high bioavailability as much systemic uptake. What is called logD is lipophilicity at a set pH, counting ionised and neutral species. A higher logD goes with higher lipophilicity. In the case of `COc1nc(C2=NN(c3ccc(C#N)c(C)c3)[C@@H](C3CCCC3)C2)ccc1C(=O)O`, the Vd in data set [1] was determined as 3.1 L/kg. For the same compound, the exposure (AUC) in data set [2] came out at 494 ng·h/mL; in [3], 9240 ng·h/mL; in [5] it was 33600 ng·h/mL; in data set [8] it was 1320 ng·h/mL; in data set [11], 1170 ng·h/mL. This compound gave a half-life in [4] of 2.3 h. The clearance in [6] came out at 33 mL/min/kg. The microsomal CLint in data set [7] is below 14 µL/min/mg. For the same compound, in data set [9], the bioavailability was found to be 54%. Also, the log distribution coefficient (logD) in data set [10] is 2.2. As for `COc1cc(C2=NN(c3ccc(C#N)c(C)c3)[C@@H](C3CCCC3)C2)ccc1C(=O)O`, in data set [10], the logD is 2.2. On the same count and under the same terms, for `CCOc1nc(C2=NN(c3ccc(C#N)c(C)c3)[C@@H](C3CCCC3)C2)ccc1C(=O)O` the value was 3; for `COc1nc(C2=NN(c3ccc(C#N)c(C)c3)[C@@H](C3CCCC3)C2)ccc1C(N)=O`, 3.8. On the same count and under the same terms, the same measure for `COc1cc(C2=NN(c3ccc(C#N)c(Cl)c3)[C@@H](C3CCCC3)C2)ccc1C(=O)O`: 2.1; for `Cc1nc(N2N=C(c3ccc(C(=O)O)cc3)C[C@@H]2C2CCCC2)ccc1C#N`: 2.6.

Consider `COc1nc(C2=NN(c3ccc(C#N)c(C)c3)[C@@H](C3CCCC3)C2)ccc1C(=O)Nc1nnn[nH]1`, for which, in data set [10], the log distribution coefficient (logD) turned out to be 3.2.

Regarding `CNC(=O)c1ccc(C2=NN(c3ccc(C#N)c(C)n3)[C@@H](C3CCCC3)C2)nc1OC`, the pH-dependent lipophilicity (logD) in data set [10] worked out at 3.2. In the case of `COc1nc(C2=NN(c3ccc(C#N)c(C)n3)[C@@H](C3CCCC3)C2)ccc1C(=O)NS(C)(=O)=O`, the pH-dependent lipophilicity (logD) in data set [10] stood at 1.9. Same read-out and setting: the same measure for `COc1nc(C2=NN(c3ccc(C#N)c(C)n3)[C@@H](C3CCCC3)C2)ccc1C(N)=O`: 3.4; for `COc1nc(C2=NN(c3ccc(C#N)c(C)n3)[C@@H](C3CCCC3)C2)ccc1C(=O)N(C)C`: 4.1; for `COc1nc(C2=NN(c3ccc(C#N)c(C)n3)[C@@H](C3CCCC3)C2)ccc1C(=O)O`: 2. Same read-out and setting: the same measure for `COc1nc(C2=NN(c3ccc(C#N)c(C)n3)[C@@H](C(C)C)C2)ccc1C(=O)O`: 1.6.

Turning to `COc1cc(C2=NN(c3ccc(C#N)c(C)n3)[C@@H](C3CCCC3)C2)ccc1C(=O)O`, in [10], the logD was 1.7. This logD and that of the compound before are within 0.2 log units of each other. On the same count and under the same terms, for `COc1nc(C2=NN(c3ccc(C#N)c(Cl)c3)[C@@H](C3CCCC3)C2)ccc1C(=O)O` the value was 2.3. Consider `COc1nc(C2=NN(c3ccc(C#N)c(C)c3)[C@@H](C3CCCC3)C2)ccc1C(=O)NS(C)(=O)=O`, for which the microsomal CLint in data set [7] turned out to be 175 µL/min/mg. In data set [10], this compound showed a pH-dependent lipophilicity (logD) of 2.3. For `N#Cc1ccc(N2N=C3c4ccc(C(=O)O)cc4CC[C@@H]3[C@@H]2C2CCCC2)cc1Cl` [PF-03882845], the logD in data set [10] stood at 3.5.

For `COc1nc(C2=NN(c3ccc(C#N)c(C)c3)[C@H](C3CCCC3)C2)ccc1C(=O)O`, in data set [10], the logD stood at 2.2.

With `CNC(=O)c1ccc(C2=NN(c3ccc(C#N)c(C)c3)[C@@H](C3CCCC3)C2)nc1OC`, the logD in data set [10] was 4.4. With `CCOc1cc(C2=NN(c3ccc(C#N)c(Cl)c3)[C@@H](C3CCCC3)C2)ccc1C(=O)O`, the logD in data set [10] came out at 2.6. For `COc1nc(C2=NN(c3ccc(C#N)c(C)c3)[C@@H](C3CCCC3)C2)ccc1C(=O)N(C)C`, in data set [10], the pH-dependent lipophilicity (logD) amounted to 3.5. The same measure, in the same setting: the same measure for `CCOc1cc(C2=NN(c3ccc(C#N)c(C)c3)[C@@H](C3CCCC3)C2)ccc1C(=O)O`: 2.7.
